# Measurements: ChEMBL document CHEMBL4732196, “Structural optimization towards promising β-methyl-4-acrylamido quinoline derivatives as PI3K/mTOR dual inhibitors for anti-cancer therapy: The in vitro and in vivo biological evaluation” (Eur J Med Chem, 2021)
# Legend:
# [1] = molecular target: Cyclin-dependent kinase-like 3 (Homo sapiens) (UniProt Q8IVW4); assay: Inhibition of human partial length CDKL1 (M1 to D327 residues) expressed in bacterial system assessed as residual activity at 10 uM by kinome scan method relative to control
# How it was run: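 KINOMEscan binding assay, test compound at 10 μM against a 52-kinase panel. % Ctrl = (compound signal − positive control signal)/(negative control signal − positive control signal) × 100, with DMSO as negative control (100%) and a positive control (0%).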
# [2] = MRT(0 to t) in Sprague-Dawley rat at 5 mg/kg, po; format: ADME, organism-based; conditions: in vivo
# How it was run: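 Male Sprague-Dawley rats (n = 3) received a single 5 mg/kg oral gavage dose formulated as a suspension in 0.5% methylcellulose. Plasma concentration-time curves were recorded and mean PK parameters derived.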
# Chain of Cyclin-dependent kinase-like 3 (Homo sapiens) (Q8IVW4 whole entry, looked up, the tested form may be a part): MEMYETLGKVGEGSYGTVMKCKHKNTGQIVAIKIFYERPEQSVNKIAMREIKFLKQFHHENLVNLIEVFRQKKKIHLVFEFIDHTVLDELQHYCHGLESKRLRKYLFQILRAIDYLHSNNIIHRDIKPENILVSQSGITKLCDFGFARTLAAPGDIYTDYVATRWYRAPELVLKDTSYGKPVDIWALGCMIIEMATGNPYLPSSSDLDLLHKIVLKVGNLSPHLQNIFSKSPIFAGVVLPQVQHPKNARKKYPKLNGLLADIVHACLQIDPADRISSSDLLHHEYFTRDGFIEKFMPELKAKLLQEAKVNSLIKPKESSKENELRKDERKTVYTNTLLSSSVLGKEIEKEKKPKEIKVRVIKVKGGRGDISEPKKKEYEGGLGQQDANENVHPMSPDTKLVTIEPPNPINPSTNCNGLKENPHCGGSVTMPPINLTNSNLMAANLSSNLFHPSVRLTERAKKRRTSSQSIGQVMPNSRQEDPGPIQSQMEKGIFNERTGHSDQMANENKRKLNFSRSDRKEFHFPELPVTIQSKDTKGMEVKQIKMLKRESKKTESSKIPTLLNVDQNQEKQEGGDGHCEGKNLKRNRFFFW
structure (smiles),measurement,setting,value
COc1ncc(-c2ccc3nccc(/C(C)=C/C(=O)N4CCN(C)CC4)c3c2)cc1NS(=O)(=O)c1ccc(F)cc1F,Activity,[1],100%
same,MRT last,[2],1.9 h
